FXIIa inh 1536: inhibitors of human coagulation factor XIIa. purified FXIIa, Boc-QGR-AMC fluorogenic substrate, 2 h. hit rate 0.3% among 220,000. P00748. inhibition, % at 5 µM; in the data active means inhibition above about 40%;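 further: 0% = enzyme with no compound and 100% = blank without enzyme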
m-calpain inh: calpain II (pig) inhibition; purified calpain II, fluorogenic peptide substrate, 30 min; hit rate 0.37% among 220,000; AID 1236; inhibition, % at 16 µM;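 active means inhibition above about 50%, limit read from the data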
thrombin 1536: thrombin (human) inhibition. P00734. inhibition, % at 5 µM. hit rate 0.26% among 220,000. alpha-thrombin, Boc-VPR-AMC fluorogenic substrate cleavage;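 active means inhibition at or above 40%; inactive means inhibition below 40%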;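 further: 0% = enzyme with no compound and 100% = wells without enzyme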
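Material: Human alpha-thrombin protein | Buffer or medium: pH 7.5 Tris-saline with Tween 20 | Reagent: Boc-VPR-AMC substrate, 15 µM final | Schedule: Reaction at ambient temperature | Detection: AMC fluorescence at 355 nm excitation and 460 nm emission | Evaluation: Percent inhibition scaled between no-compound controls and no-enzyme blanks | Controls: no-compound enzyme wells and no-enzyme blanks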
FXIa inh 1536: inhibitors of human coagulation factor XIa. purified FXIa, Boc-Glu-Ala-Arg-AMC fluorogenic substrate. AID 798. P03951. hit rate 0.14% among 220,000. inhibition, % at 5 µM;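 active means inhibition of at least 40%; inactive means inhibition below 40%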;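 further: fluorescence of freed AMC excited at 355 nm; 0% = enzyme without compound and 100% = no enzyme blank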
Target sequence (P03951 19-387 limits assumed): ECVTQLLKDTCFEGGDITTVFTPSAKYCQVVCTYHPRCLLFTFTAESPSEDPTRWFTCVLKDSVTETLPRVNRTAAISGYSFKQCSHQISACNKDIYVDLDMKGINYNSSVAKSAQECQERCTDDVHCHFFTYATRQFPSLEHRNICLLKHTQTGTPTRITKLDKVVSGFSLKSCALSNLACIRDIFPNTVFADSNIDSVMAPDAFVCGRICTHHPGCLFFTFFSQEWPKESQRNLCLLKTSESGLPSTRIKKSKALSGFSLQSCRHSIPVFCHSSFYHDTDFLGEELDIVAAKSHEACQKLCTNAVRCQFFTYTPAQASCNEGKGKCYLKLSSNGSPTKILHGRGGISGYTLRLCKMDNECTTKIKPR
Target sequence (P03951 388-625 limits assumed): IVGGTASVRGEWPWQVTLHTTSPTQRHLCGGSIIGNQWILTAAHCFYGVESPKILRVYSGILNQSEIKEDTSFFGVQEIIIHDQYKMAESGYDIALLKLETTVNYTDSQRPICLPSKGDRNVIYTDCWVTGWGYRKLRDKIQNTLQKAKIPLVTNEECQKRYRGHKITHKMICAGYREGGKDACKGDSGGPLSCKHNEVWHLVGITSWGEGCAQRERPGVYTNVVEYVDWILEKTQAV
hK5 inh: inhibitors of human kallikrein 5 | inhibition, % at 5 µM | Q9Y337 | hit rate 0.59% among 210,000 | recombinant hK5, fluorogenic AMC substrate cleavage;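 active means inhibition of 40% or more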;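 further: 0% = enzyme controls without compound and 100% = no-enzyme blanks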
Starred values were filed as active, the others as inactive; / = no result shown. Most compounds without a hit are left out; they make up all but 1.4% or so of the library.

SMILES	FXIIa inh 1536	m-calpain inh	thrombin 1536	FXIa inh 1536	hK5 inh
CCCCN=C(C)c1c(O)c2ccccc2oc1=O	-5	73*	-12	-5	-29
COc1cc(OC)cc(C(=O)N2CCN(Cc3ccccc3C(F)(F)F)CC2)c1	40*	11	7	2	12
Cc1cc(C)cc(N2C(=O)CCN(Cc3ccccc3)C2=O)c1	9	-9	-6	-4	-2
Cn1cnc([N+](=O)[O-])c1N=C(N)N	10	6	3	5	2
CC1CCCN(C(=O)C2CCCN(S(=O)(=O)c3cccc4nsnc34)C2)C1 (centres undefined)	44*	-19	-10	-1	-14
CC(=O)c1ccc(OCC(O)CN2C(C)CCCC2C)cc1 (centres undefined)	13	2	14	2	52*
Clc1ccc(Oc2ncnc3oc(-c4ccccc4)cc23)cc1	33	-36	3	18	-4
O=C(Cn1c2c(c(-c3ccccc3Cl)cc1=O)CCC2)NCCCN1CCOCC1	11	-39	4	1	2
CCCCOc1ccc(C(=O)N/C(=C\c2cccc([N+](=O)[O-])c2)C(=O)OC(C)C)cc1	4	51*	23	-15	-11
O=C(NCc1ccco1)C1CC(c2ccccc2C(F)(F)F)=NO1 (centres undefined)	21	-16	21	72*	19
O=C(NCCc1nc(-c2ccccc2)cs1)c1ccc(Br)cc1	-3	3	-12	-4	-26
Cn1c(=O)c2c(SCC(=O)N3CCCc4ccccc43)nc(CC(C)(C)C)nc2n(C)c1=O	16	15	0	6	-8
N/C(=N\OC(=O)c1ccc(Cl)c([N+](=O)[O-])c1)c1ccccn1	98*	32	0	3	0
Cn1c(N)c(C(=O)COC(=O)c2ccccn2)c(=O)n(C)c1=O	3	-3	-6	-3	0
O=C1OC(Nc2cc(Br)cc3cccnc23)c2ccccc21 (centres undefined)	1	28	-5	-14	-7
CC(C)c1cc(C(=O)Nc2cccc(Cl)c2)no1	15	29	2	2	-20
N#CC1=C(N)NC(SCc2ccccc2)=C(C#N)C12CCCC2	19	40	25	10	45*
COC(=O)c1scc(C)c1NC(=O)Cc1ccccc1	3	7	4	3	70*
Cc1ccc(NC(=O)c2ccc(C(C)(C)C)cc2)cc1-n1cnnn1	8	62*	0	-1	-7
CCOC(=O)CCCNC(=O)CCNC(=O)c1ccc(OC(C)C)cc1	16	12	22	13	40*
O=C(C[n+]1cc(-c2ccccc2)n2c1CCC2)Nc1nc(-c2ccccc2)cs1	41*	7	18	30	42*
COc1cc(NC(=O)c2cccs2)c(OC)cc1NC(=O)CCC(=O)Nc1ccc2ncccc2c1	15	-60	19	27	54*
S=C(NCc1ccco1)NCC1CCCO1 (centres undefined)	7	-3	7	-1	-2
OCc1nc2ccccc2n1/N=C/c1cccs1	17	21	15	16	43*
CCOC(=O)N1CCN(C(=O)c2ccc3c(=O)n(Cc4ccc(OC)cc4)c(=S)[nH]c3c2)CC1	18	-16	15	14	48*
SMILES	FXIIa inh 1536	m-calpain inh	thrombin 1536	FXIa inh 1536	hK5 inh
COc1ccc(S(=O)(=O)Nc2cc3c4c(oc3c3ccccc23)CC(C)(C)CC4=O)cc1	-5	-104	24	3	48*
Cc1ccccc1-n1ncc2c(SCC(=O)N3c4ccccc4CC3C)ncnc21 (centres undefined)	26	31	41*	20	32
COc1ccccc1-n1cnnc1SCC(=O)Nc1nc(C)c(Cl)cc1Cl	11	-16	-4	1	3
CCCCOc1ccc(C(=S)N2CCC(C(N)=O)CC2)cc1	5	-14	-1	-1	-5
Cc1nn(-c2ccccc2)c(C)c1C(=O)OCC(=O)N1CC(=O)Nc2ccccc21	14	26	6	8	-16
O=C(NNC(=O)C(c1ccccc1)c1ccccc1)c1cccs1	25	26	104*	19	56*
CC(=O)Nc1ccc(OC(=O)c2ccc(Br)c([N+](=O)[O-])c2)cc1	1	23	-9	-3	0
CC(c1cccs1)N(C(=O)Nc1ccccc1)C1CCCCC1 (centres undefined)	8	-6	1	1	-8
C=CCn1c(SCC(=O)Nc2cccc(C(=O)OC)c2)nnc1C(C)NC(=O)c1cccs1 (centres undefined)	35	17	19	16	50*
COC(=O)/C(=C1/Oc2ccc(C)cc2S1)C(F)(F)F	-2	-3	-5	0	-9
CCc1ccc(NCCC(=O)c2ccc(Cl)cc2)cc1	17	-4	1	3	-10
CCSc1nnc(NC(=O)CN2C(=O)C3CC=CCC3C2=O)s1 (centres undefined)	6	2	-4	-2	-3
CCCCn1nnc(NC(=O)COc2ccc(Cl)c(C)c2)n1	7	21	10	0	104*
O=C(N/N=C/c1cc([N+](=O)[O-])ccc1O)c1cccc2cc[nH]c12	19	16	13	-9	60*
CCc1ccc(C2CC(c3ccccc3)n3ncnc3N2)cc1 (centres undefined)	-9	19	-4	-15	45*
Cc1ccc(C)c2[nH]c(=O)c(CN(Cc3nnnn3C3CCCCC3)CC3CCCO3)cc12 (centres undefined)	41*	-20	-8	6	-10
Cc1ccccc1NC(=O)COC(=O)CCc1ccccc1	13	64*	-2	-1	-3
O=C(O)c1ccc(NC2=C(Cl)C(=O)c3ccccc3C2=O)cc1	43*	58*	23	14	81*
CC1=CCC2C(=O)N(Cc3ccccc3)C(=O)C2C1 (centres undefined)	0	-9	-2	-3	-18
O=C(NNC1CC(=O)N(c2ccc(Br)cc2)C1=O)c1ccccn1 (centres undefined)	8	-31	-9	-2	-1
O=C(COC(=O)CCc1c[nH]c2ccccc12)NC(c1ccccc1)c1ccccc1	1	-19	-4	7	18
CNC(=O)COC(=O)c1ccc(Cl)c(S(N)(=O)=O)c1	26	8	13	21	49*
Cc1cc(F)ccc1N1CCC(N2CCN(C(C)C)C(CCO)C2)CC1 (centres undefined)	3	9	-4	0	12
Cc1ccc(/C=C/C(=O)Nc2cccc(S(=O)(=O)N3CCOCC3)c2)o1	7	-3	40	-5	72*
COc1cc(C(N)=O)cc(Cl)c1OC	47*	16	2	20	34
Cc1cc(C(=O)CSc2nncs2)c(C)n1-c1c(C)n(C)n(-c2ccccc2)c1=O	13	3	-4	7	-16
COCCn1c(SCC(=O)NCc2ccc3c(c2)OCO3)nc2ccccc2c1=O	11	27	19	7	6
